Experimental data published in PMC5767125 (Journal of medicinal chemistry, 2017).

Legend:
[1] = target: D3R (Homo sapiens, UniProt P35462); test: Inhibition of forskolin-dependent stimulation of adenylyl cyclase; type: cell-based; details: compound at 10x the Ki value; efficacy relative to full agonist Quinpirole
Outline: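 Test compound at 10x its Ki, assessed for inhibiting forskolin-dependent adenylyl cyclase stimulation. Output is mean percent efficacy ± SEM relative to the full agonist quinpirole.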

[2] = target: 5-HT2A receptor (Homo sapiens, UniProt P28223); test: 5-HT2A receptor binding; details: data not shown; comparable to those at 5-HT1AR
[3] = target: T1, 5-HT2c receptor (Homo sapiens, UniProt P28335); test: 5-HT2c receptor binding; details: data not shown; comparable to those at 5-HT1AR
T1 sequence (P28335 33-458): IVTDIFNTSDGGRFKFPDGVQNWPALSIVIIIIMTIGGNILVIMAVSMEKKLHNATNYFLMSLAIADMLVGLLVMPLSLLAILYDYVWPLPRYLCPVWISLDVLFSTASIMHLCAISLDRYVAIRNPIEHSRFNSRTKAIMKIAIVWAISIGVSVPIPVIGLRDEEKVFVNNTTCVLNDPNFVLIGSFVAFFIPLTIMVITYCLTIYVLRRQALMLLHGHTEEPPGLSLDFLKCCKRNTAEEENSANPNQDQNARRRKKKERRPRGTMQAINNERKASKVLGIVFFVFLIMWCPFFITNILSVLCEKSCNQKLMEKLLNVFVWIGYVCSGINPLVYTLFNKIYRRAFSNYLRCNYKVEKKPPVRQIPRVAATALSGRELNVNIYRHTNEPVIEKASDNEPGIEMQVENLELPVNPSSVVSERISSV

Chain of D3R (P35462 whole entry): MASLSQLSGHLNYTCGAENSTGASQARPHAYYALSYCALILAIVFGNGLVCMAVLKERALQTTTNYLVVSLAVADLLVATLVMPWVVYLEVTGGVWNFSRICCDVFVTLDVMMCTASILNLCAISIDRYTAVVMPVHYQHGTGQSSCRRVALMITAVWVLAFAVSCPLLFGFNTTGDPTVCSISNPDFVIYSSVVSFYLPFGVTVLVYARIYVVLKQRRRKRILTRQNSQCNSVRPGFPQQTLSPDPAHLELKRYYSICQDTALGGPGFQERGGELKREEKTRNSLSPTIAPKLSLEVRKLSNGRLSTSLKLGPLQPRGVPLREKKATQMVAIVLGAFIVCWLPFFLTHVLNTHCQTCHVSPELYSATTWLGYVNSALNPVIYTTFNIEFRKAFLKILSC
Chain of 5-HT2A receptor (P28223 whole entry): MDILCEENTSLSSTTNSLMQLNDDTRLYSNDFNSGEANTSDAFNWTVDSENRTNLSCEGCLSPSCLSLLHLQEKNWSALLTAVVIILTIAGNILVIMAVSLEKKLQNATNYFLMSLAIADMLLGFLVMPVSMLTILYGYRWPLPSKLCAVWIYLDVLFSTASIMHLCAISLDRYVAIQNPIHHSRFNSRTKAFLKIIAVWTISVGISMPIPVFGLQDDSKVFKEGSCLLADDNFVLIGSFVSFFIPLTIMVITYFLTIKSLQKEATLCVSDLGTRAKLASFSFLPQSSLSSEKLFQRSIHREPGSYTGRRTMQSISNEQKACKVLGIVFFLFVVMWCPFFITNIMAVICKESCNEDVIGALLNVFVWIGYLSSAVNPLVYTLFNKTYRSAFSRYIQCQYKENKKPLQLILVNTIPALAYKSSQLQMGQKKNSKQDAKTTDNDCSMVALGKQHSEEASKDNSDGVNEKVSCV

functional activity, adenylyl cyclase assay [1] | binding affinity at 5-HT2A receptor [2] | binding affinity at 5-HT2c receptor [3] | Compound
low activity | low binding affinities | low binding affinities | COc1ccccc1N1CCC2(CCN(CCCSc3nnc(-c4ccccc4)n3C)CC2)C1 [Compound 14]
partial agonist | low binding affinities | low binding affinities | COc1ccccc1N1CCC2(CCN(CCCSc3nnc(-c4ccccc4)n3C)CC2)CC1 [Compound 15a]
low activity | low binding affinities | low binding affinities | Cn1c(SCCCN2CCC3(CC2)CCN(c2ccc(F)cc2)CC3)nnc1-c1ccccc1 [Compound 15c]
